Results: PubChem BioAssay AID489030 (Sanford-Burnham Center for Chemical Genomics, 2010)
Screen size: about 330,000 compounds; about 2,400 (0.73%) were called active. How the source made its calls: active means inhibition of at least 40% at 20 µM; inactive means the rest. Many of the other results were omitted from the sample, so actives are more common in it than they were.

biological target: Apoptotic protease-activating factor 1 (Homo sapiens) (UniProt O14727); assay: blockers of Apaf-1-driven caspase-3 activation – biochemical, DEVD-Rh110 fluorescence, uHTS, primary screen (AID 489030); conditions: reconstituted apoptosome caspase-3 activity, at 20 µM, hits give high values;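 further: plate controls were DMSO wells for no effect and DEVD-CHO caspase inhibitor wells for full effect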
Outline: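 System – cell-free apoptosome with Apaf-1, procaspase-3 and caspase-9 · Buffer or medium – pH 7.5 Hepes buffer with CHAPS, BSA, DTT · Also added – cytochrome c with DEVD-Rh110 · Times – 30 min compound preincubation, 50 min activation, room temperature · Technique – Rh110 fluorescence intensity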

Sequence of Apoptotic protease-activating factor 1 (Homo sapiens) (O14727 whole entry, looked up): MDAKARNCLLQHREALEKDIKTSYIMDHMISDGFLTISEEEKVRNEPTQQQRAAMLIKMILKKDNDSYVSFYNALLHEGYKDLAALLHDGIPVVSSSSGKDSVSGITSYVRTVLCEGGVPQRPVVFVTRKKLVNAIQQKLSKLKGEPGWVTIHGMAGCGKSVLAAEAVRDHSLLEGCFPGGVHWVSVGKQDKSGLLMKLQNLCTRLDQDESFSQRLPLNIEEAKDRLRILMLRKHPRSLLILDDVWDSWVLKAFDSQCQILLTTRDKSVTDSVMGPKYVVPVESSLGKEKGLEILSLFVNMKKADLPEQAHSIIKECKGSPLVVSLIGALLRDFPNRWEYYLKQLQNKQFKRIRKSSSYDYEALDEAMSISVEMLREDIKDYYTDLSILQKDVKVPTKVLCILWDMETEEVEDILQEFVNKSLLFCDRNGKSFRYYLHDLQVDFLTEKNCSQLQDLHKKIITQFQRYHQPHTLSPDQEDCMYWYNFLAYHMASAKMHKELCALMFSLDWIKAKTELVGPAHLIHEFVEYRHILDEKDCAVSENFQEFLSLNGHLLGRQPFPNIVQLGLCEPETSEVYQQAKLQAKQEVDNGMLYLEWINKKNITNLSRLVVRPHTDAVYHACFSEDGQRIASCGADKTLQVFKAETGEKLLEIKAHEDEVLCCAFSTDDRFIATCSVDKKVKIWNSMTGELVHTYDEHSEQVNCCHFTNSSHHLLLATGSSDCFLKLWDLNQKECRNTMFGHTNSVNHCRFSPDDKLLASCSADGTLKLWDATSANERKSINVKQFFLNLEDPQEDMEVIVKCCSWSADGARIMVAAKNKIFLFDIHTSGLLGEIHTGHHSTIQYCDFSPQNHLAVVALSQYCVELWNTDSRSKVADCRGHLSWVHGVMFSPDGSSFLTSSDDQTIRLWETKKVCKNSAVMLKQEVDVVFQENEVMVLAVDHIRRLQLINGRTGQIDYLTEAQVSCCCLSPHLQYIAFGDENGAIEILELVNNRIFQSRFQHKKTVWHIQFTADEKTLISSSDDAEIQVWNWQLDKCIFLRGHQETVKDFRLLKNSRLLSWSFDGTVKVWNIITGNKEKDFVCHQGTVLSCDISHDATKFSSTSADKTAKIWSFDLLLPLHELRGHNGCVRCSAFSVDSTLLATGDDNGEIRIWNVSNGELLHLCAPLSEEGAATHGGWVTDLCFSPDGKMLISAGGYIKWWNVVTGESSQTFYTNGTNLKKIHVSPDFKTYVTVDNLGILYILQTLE

inhibition, active:
C=CCn1c(N)c(C(=O)OCC(C)C)c2nc3ccccc3nc21 54.1%
CC(C)CC[n+]1ccn(C2=C([O-])c3ccccc3C(=O)/C2=N\S(=O)(=O)c2ccccc2)c1 55.3%
CCCCCCCCCCOC(=O)Cn1c(COc2ccc(C)cc2)[n+](C)c2ccccc21 77.7%
CCOC(=O)C1CCN(C(=O)c2cccc(S(=O)(=O)N(CC)c3ccccc3)c2)CC1 45.2%
NC(N)=NCCCc1cn(CC(=O)N2CCNCC2)nn1 40.2%
COCCn1nnnc1C(c1cc2ccc(OC)cc2[nH]c1=O)N1CCc2ccccc2C1 (centres undefined) 56.8%
Nc1ccc2nn(-c3ccc(Cl)cc3)nc2c1 83.8%
CCN1C(=O)c2cccc3c(N)ccc1c23 97.1%
O=C(N/N=C\c1cccnc1)c1cc(-c2ccccc2)nc2c(Cl)cccc12 40.1%
CCCC[C@@H]1CN=C(N)N1CCc1cc(C(F)(F)F)cc(C(F)(F)F)c1 52.3%
OC(CNCC1CCCO1)Cn1c2ccc(Br)cc2c2cc(Br)ccc21 (centres undefined) 43.4%
COc1ccc(-c2nc3cc(C)ccn3c2NC2CCCCC2)cc1SC1CCCCC1 48.4%
O=C1Nc2ccc([N+](=O)[O-])cc2C1=Nc1cccc(CO)c1 41.2%
Cc1ccc(S(=O)(=O)N2CCN(C(=O)c3ccccc3-c3nc4ccccc4s3)CC2)c(C)c1 40.3%
CN1CCN(CCCNC(=O)c2ccc(/C=C3\Oc4ccccc4N(Cc4ccc(Cl)cc4)C3=O)cc2)CC1 56.6%
COc1ccccc1C1C(C#N)=C(N)Oc2c1c(-c1ccccc1)nn2-c1ccccc1 (centres undefined) 42.2%
CCOC(=O)N1CCC(c2cc(=O)n(-c3ccccc3)[nH]2)CC1 86.7%
CC(C)n1cnc2c(NCc3ccccc3)cc(N[C@@H](CO)Cc3ccccc3)cc21 94.5%

inhibition, inactive:
COc1ccc(S(=O)(=O)N(C)C[C@@H]2Oc3ccc(NS(=O)(=O)c4cn(C)cn4)cc3C(=O)N([C@@H](C)CO)C[C@@H]2C)cc1 5.38%
CN(C)CCCN(C(=O)c1ccc(S(=O)(=O)N2CCCc3ccccc32)cc1)c1nc2ccc(F)cc2s1 23.6%
CCc1nc(C)cn1S(=O)(=O)c1cc([N+](=O)[O-])ccc1Cl 2.1%
O=C(NCCCNCc1ccccc1)c1ccc(/C=N/O)nc1 6.05%
COc1ccc(OC)c(C(c2nnnn2C(C)(C)C)N2CCc3ccccc3C2)c1 (centres undefined) 11.5%
COc1ccc(-n2nc3c(N4CCC(C(=O)NCc5ccccc5)CC4)nnc(C)c3c2C)cc1 7.29%
O=C(CN1CCCCCC1)Nc1c(Cl)cc(Cl)cc1Cl -0.605%
CCOc1ccc(NCCC(=O)c2ccc3c(c2)OCO3)cc1 4.39%
Cc1ccc(F)cc1NC(=O)Cc1nn(C)c(=O)c2ccccc12 -8.15%
O=C(CN1CCOCC1)N/N=C/c1ccc(-c2ccc(Br)cc2)o1 -12%
COc1ccc(N2CCN(c3ccc([N+](=O)[O-])nc3)CC2)cc1 -5.77%
CC(NCc1ccccc1OC1CCCC1)c1ccccc1 (centres undefined) -12%
C#CCOCCOCCOCCNc1nc(N2CCN(C(=O)[C@H](CCC(=O)O)n3cc(CN)nn3)CC2)nc(N2CCN(C(=O)[C@H](CCC(=O)O)n3cc(CN)nn3)CC2)n1 -8.71%
CCC(CO)Oc1cc(NC(=O)c2cccc3ccccc23)c2ncn(C(C)C)c2c1 (centres undefined) 29.6%
COc1ccc(S(=O)(=O)N2CCCCC2)cc1NC(=O)C1CC(=O)N(c2ccc3c(c2)OCCO3)C1 (centres undefined) 18.5%
O=C(c1ccc(Br)o1)N1CCN(CCOc2ccccc2)CC1 5.93%
Cc1ccc(-n2[nH]c(C)c(/C=N/NC(=O)c3cccc([N+](=O)[O-])c3)c2=O)cc1C 25.4%
CCC/C=C(\CCC)C(NC(=O)Cc1ccccc1)c1ccc(C(=O)OC)cc1 (centres undefined) 7.48%
COc1ccc(OC)c(NC(=S)N2CCc3ccccc3C2)c1 -1.06%
Cc1nn(C)c(C)c1NS(=O)(=O)c1ccc(OC(F)(F)F)cc1 -0.237%
CCCCN1C(N)=NC[C@@H]1Cc1ccccc1 13.2%
COc1ccc(NC(=O)CN(C)S(=O)(=O)c2ccccc2)cc1OC -3.33%
Oc1ccc(/C=N/N(Cc2ccccc2)c2ccccc2)cc1 8.85%
O=C(Nc1ccccc1Cl)NC1(C(=O)N2CCOCC2)CCCCC1 -1.88%
C=C(C)CNc1cc(S(=O)(=O)N2CCOCC2)ccc1Oc1ccccc1 24.2%
CC1(C)CC(=O)C=C(c2ccc3ncccc3c2)C1 -1.2%
Cn1c(=O)n(C)c2cc(NS(=O)(=O)c3ccc(F)cc3)ccc21 1.91%
COc1ccc(C(=O)NNc2cc(C)nc(NNC(=O)c3ccc(OC)cc3)n2)cc1 8.09%
CCOc1ccc(N2CC(C(=O)N/N=C/c3sccc3C)CC2=O)cc1 (centres undefined) -13.2%
CC(C)[C@@H](NC(=O)OC(C)(C)C)C(=O)NCC1CCC(C(=O)N[C@@H](Cc2ccccc2)C(=O)O)CC1 (some centres undefined) 2.34%
Cc1cc(=O)cc(C)[nH]1 -15%
O=C(NCCCn1ccnc1)c1cc2c(s1)CCCC2 11.9%
C#CCOCCOCCOCCNc1nc(N2CCN(C(=O)[C@H](CCC(=O)O)n3cc(C(N)CO)nn3)CC2)nc(N2CCN(C(=O)[C@H](CCCCN)n3cc(C(N)[C@H](C)CC)nn3)CC2)n1 (some centres undefined) 20.3%
CCc1ccc(CN(C)C(=O)CCc2nnc(-c3ccc(-c4ccccc4)cc3)o2)nc1 12.9%
CCOC(=O)Cn1nnnc1C -24.4%
COc1ccc(-c2cc(C(=O)N/N=C/c3cccnc3)c3ccccc3n2)c(OC)c1 4.65%
CN(C)c1ccnc(Oc2ccc(F)cc2)c1C#N -5.43%
COc1ccc(Cn2cccc(NC(=O)Nc3ccc(C#N)cc3)c2=O)cc1 -0.047%
CC(=O)n1c(C=Nc2ccccc2)c(O)c2ccccc21 5.41%
C=CC[C@@H](CC(=O)N[C@H](CO)Cc1ccccc1)C(=O)N[C@H](C)COC(=O)[C@@H](CC=C)Cc1ccc(F)cc1 23%
O=S1(=O)CCC(NC(=S)SCc2ccccc2Br)C1 (centres undefined) 8.21%
CCOC(=O)C1CCCN(C(=O)c2cccc(S(=O)(=O)N3CCOCC3)c2)C1 (centres undefined) -8.74%
CCCNC(=O)c1ccc(N2CCC3(CC2)CC(c2cccc(Br)c2)=NO3)c(NC(=O)c2ccco2)c1 14.2%
CCCCOc1ccc(NC(=O)CSCC(=O)OCC)cc1 -4.3%
CCOC(=O)c1ccc(NC(=O)Cn2cnc3cc(C)c(C)cc32)cc1 -0.083%
COc1ccccc1-c1sc2ccccc2c1-c1ccc(C(C)=O)cc1 21.9%
COc1nc(NC2CCCCC2)nc(N2CCCCCC2)n1 15.5%
COC(=O)Cc1csc(/N=C/c2c(O)n(-c3cccc(C(F)(F)F)c3)c(=O)c3ccccc23)n1 -1.6%
CCOC(=O)Nc1ccc2c(c1)N(C(=O)CN1CCN3CCCC3C1)c1ccccc1CC2 (centres undefined) -1.68%
COc1cccc(OCc2nnc3n2N=C(c2ccccc2)C(CC(=O)O)S3)c1 (centres undefined) -0.294%
CC(=O)c1c(C)[nH]c(C(=O)OCC(=O)NCCC(C)C)c1C -7.2%
CCCNC(=O)Nc1ccccc1C(=O)Nc1ccc(OC)cc1 11.1%
Cc1occc1C(=O)N/N=C/c1ccc(-c2cccc([N+](=O)[O-])c2)o1 10.6%
c1ccc(-n2nc3ccccc3n2)cc1 2.62%
Cc1cccc(C)c1NC(=O)CNC(=O)Cc1ccc(Br)cc1 -1.64%
Cc1cc(C)c(C(N)=O)c(Cl)n1 -5.56%
CCC(=O)Nc1ccc(Nc2nc(Cl)nc(Nc3ccc(NC(=O)CC)cc3)n2)cc1 -8.45%
CCOC(=O)N1CCN(C(=O)COCc2cc(-c3ccc4c(c3)OCO4)on2)CC1 15.6%
CCN1C(=NCC(C)C)N[C@@H](CCc2ccccc2)[C@H](C(=O)NCC(C)C)[C@H]1C 4.1%
C#CCOCCOCCOCCNc1nc(N2CCN(C(=O)Cn3cc(CCCCN)nn3)CC2)nc(N2CCN(C(=O)[C@H](CCCCN)n3cc(CCC(=O)O)nn3)CC2)n1 2.29%
COc1ccc(/C=N/Nc2cc(N3CCOCC3)nc(C)n2)c(OC)c1 0.02%
COc1ccc(C2/C(=C(/O)c3ccccc3)C(=O)C(=O)N2C)c(OC)c1 (centres undefined) 2.34%
CCOC(=O)N1CCC(=NNC(N)=O)CC1 1.89%
Cc1ccc(C(C)C)c(OCc2nnc(SCC(=O)Nc3nccs3)n2C)c1 11.4%
CCOC(=O)C1CCN(S(=O)(=O)c2c(C)noc2C)CC1 1.33%
COCCNC(=O)c1ccccc1-c1nc(-c2ccccc2Cl)no1 6.12%
CC(C)c1ccc2oc(=O)cc(CN3CCN(Cc4ccccc4)CC3)c2c1 19.2%
CCOC(=O)N1CCC(NC(=O)CCc2ccccc2)CC1 -3.62%
CCOC(=O)C1Sc2[nH]c(=O)sc2C(c2ccc(Cl)cc2)C1C(=O)OCC (centres undefined) 2.05%
CCCC[C@@H]1CN=C(N)N1CCCC 8.23%
O=C(COC(=O)c1ccc(O)cc1O)NNC(=O)c1cccs1 -6.93%
